Rad51 HR inh = Rad51 (human) homologous recombination inhibition; Q06609; hRad51 DNA strand exchange, fluorescence dequenching; inhibition, % at 10 µM; 200,000 tested, 0.085% active; AID 1385;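 active = inhibition above 40% at the single screening dose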
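Material: hRad51 filaments on single-stranded DNA; Reagent: Donor/quencher-labelled 47-bp dsDNA substrate; Compound: 10 µM final, single point; Schedule: 37 °C 15-min filament assembly, 30-min compound preincubation, 15-min exchange; Technique: FRET fluorescence, excitation 485 nm, emission 520 nm; Benchmarks: control wells and blank wells on each plate.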
TNF necrop inh = inhibitors of TNF-alpha induced necroptosis in Jurkat FADD-/- cells; Jurkat FADD-/- TNF necroptosis rescue, ATP luminescence, 24 h; 0 = TNF only, 100 = no-TNF cells; activation (protection from cell death), % at 10 µM; 220,000 tested, 0.068% active; AID 463075;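 active = activation, meaning protection from cell death, of at least 50% relative to plate controls; inactive = activation below 50%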;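 note: necroptosis triggered by 40 ng/mL TNF-alpha added together with compound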
HMGR II inh = E. faecalis class II HMG-CoA reductase inhibition. purified E. faecalis HMGR, NADPH absorbance 340 nm kinetic. AID 1066. 190,000 tested, 0.41% active. inhibition, % at 10 µM;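 active = inhibition above a set limit, the median over all tested compounds plus 3 SD, cut at about 9.5% in these data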;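 note: enzyme runs in reverse so mevalonate oxidation gives rising NADPH absorbance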
PERK inh = blocks human PERK kinase; CHO PERK-DD fusion, SEAP luminescence translation reporter; inhibition, % at 5.6 µM; 220,000 tested, 0.17% active; AID 1416;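 active = inhibition above the mean inhibition of all tested compounds plus 3 SD, set separately per screening campaign, cut at about 2.9% in these data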;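 note: PERK kinase domain activated by AP20187 dimerizer at 100 nM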
Target sequence (Q9NZJ5 whole entry, looked up, the tested form may be a part): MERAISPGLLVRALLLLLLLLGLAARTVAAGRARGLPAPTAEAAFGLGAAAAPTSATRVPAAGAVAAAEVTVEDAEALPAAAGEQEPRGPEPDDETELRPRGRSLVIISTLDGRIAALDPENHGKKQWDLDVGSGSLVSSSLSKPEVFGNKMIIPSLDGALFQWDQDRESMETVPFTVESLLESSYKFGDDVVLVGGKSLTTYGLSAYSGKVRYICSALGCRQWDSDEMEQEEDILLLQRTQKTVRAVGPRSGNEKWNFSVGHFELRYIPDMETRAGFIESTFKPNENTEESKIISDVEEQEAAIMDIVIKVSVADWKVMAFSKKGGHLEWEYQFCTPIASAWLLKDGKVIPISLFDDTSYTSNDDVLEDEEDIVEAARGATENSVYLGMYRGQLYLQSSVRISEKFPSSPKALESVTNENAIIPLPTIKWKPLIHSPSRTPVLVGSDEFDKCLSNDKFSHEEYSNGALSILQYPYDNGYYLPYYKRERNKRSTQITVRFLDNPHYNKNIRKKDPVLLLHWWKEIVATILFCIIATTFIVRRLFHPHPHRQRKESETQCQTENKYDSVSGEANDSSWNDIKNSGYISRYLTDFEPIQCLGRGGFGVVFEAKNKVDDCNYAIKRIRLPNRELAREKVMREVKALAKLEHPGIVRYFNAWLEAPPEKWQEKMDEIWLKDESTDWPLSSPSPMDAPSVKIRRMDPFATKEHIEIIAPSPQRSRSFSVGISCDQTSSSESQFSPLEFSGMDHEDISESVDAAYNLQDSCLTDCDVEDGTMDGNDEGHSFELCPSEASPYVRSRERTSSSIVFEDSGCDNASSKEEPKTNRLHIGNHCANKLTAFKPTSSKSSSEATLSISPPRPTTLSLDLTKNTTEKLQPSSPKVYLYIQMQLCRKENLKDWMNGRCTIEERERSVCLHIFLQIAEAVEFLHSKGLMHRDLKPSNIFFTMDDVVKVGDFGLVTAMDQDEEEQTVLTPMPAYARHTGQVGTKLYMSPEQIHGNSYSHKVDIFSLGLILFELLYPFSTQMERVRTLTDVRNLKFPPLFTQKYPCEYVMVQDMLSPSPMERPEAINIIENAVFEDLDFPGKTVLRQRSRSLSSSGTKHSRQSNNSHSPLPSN
zVAD death inh = L929 zVAD cell death inhibition; L929 zVAD necroptosis rescue, ATP luminescence, 24 h; with zVAD 60 µM; viability rescue, % at 10 µM; 220,000 tested, 0.38% active;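 active = activation, scaled between plate controls, above about 75%, limit read from the data; inactive = activation under that limit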
zVAD death conf = confirmed blocker of zVAD induced death in L929 cells. shares compounds with zVAD death inh. L929 zVAD-induced necroptosis rescue, ATP luminescence, 24 h. activation (protection from necroptosis), % at 10 µM. 760 tested, 16% active. AID 463117;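 active = mean protection from necroptosis of at least 50% over duplicate tests; inactive = mean protection below 50%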
Numbers stand for hits; – = inactive; · = no result given. Only some compounds are listed: those with a hit (about 1% of all), similar ones and a draw of the others.

SMILES	Rad51 HR inh	TNF necrop inh	HMGR II inh	PERK inh	zVAD death inh	zVAD death conf
Oc1ccccc1N=Cc1ccc[nH]1	–	–	–	–	97.4	–
CC(=O)Nc1ccc(N=Cc2ccc[nH]2)cc1	–	–	–	–	–	·
N#CC(C#N)=C1C=CC=CN1/C(=C\c1ccco1)C(=O)c1ccc(Cl)cc1	–	–	–	–	–	·
COc1ccc(C(=O)/C=C/c2cn(CC(O)CN3CCOCC3)c3ccccc23)cc1 (centres undefined)	–	–	–	–	82	–
N#CC(C#N)=C1C=CC=CN1/C(=C\c1ccco1)C(=O)c1ccc(-c2ccccc2)cc1	–	–	–	–	98.9	–
c1ccc(-c2csc3ncnc(NCc4ccccn4)c23)cc1	–	–	·	–	78.3	–
Cc1ccccc1S(=O)c1ccccc1C(=O)O (centres undefined)	–	–	·	–	–	·
Clc1cc2c(nn1)Nc1ccccc1S2	–	–	·	–	–	·
O=C(Nc1ccc(-c2nnc(-c3ccccc3)o2)cc1)C(F)(F)F	·	–	–	–	–	·
O=C(Cc1ccc(-n2cnnn2)cc1)NC12CC3CC(CC(C3)C1)C2	–	–	–	–	86.0	–
Cc1cc(N2CCN(Cc3cn(C)nc3-c3cccc(Cl)c3)CC2)cc(C)n1	–	–	–	–	–	·
COC(=O)CCC(=O)Nc1cccc2ccccc12	–	–	–	–	–	·
O=C(COc1cccc(-n2cnnn2)c1)Nc1ccccc1	–	–	–	–	–	·
Cc1ccnc(NC(=O)Nc2ccc(Br)cc2Cl)c1	–	–	–	–	83.1	–
N#C/C(=C(/O)COC(=O)CCc1ccc(S(=O)(=O)N2CCOCC2)cc1)c1nc2ccccc2[nH]1	–	–	–	–	78	–
CCOC(=O)c1c(/N=C/C2=C(O)CC(C)(C)CC2=O)sc2c1CCCC2	–	–	·	–	–	·
C=C1C(=O)[C@@]23[C@H](O)C[C@@H]4C(C)(C)CC[C@H](O)[C@]4(C)[C@@H]2C[C@H](O)[C@@H]1[C@H]3O	–	–	–	–	–	·
N#Cc1cc2cc3c(cc2nc1SCC(=O)OC1CCCCC1)OCO3	–	–	–	–	–	·
c1ccc(CN=C2NN=C(c3ccccc3)CS2)cc1	–	–	–	–	–	·
CC1(C)CC(=O)c2sc(NS(=O)(=O)c3ccc(F)cc3)nc2C1	–	–	–	–	–	·
Cc1ccc2cc(CCNC(=O)CC(C)C)c(=O)[nH]c2c1	–	–	–	–	–	·
Cc1nccc(-c2cc(-c3ccc(Cl)cc3Cl)no2)n1	–	–	·	–	–	·
CCCCCCCCCC(=O)N1c2ccccc2NC(=O)C1CC(=O)Nc1ccc(C(=O)O)cc1 (centres undefined)	–	–	·	–	–	·
O=c1[nH]c2ccccc2nc1-c1ccc(Cl)cc1	–	–	·	–	76.4	–
CC(C(=O)Nc1nncs1)N1C(=O)C2C3C=CC(C3)C2C1=O (centres undefined)	–	–	–	–	78.0	–
SMILES	Rad51 HR inh	TNF necrop inh	HMGR II inh	PERK inh	zVAD death inh	zVAD death conf
COc1ccc(-c2nc(=S)c3c([nH]2)Oc2ccc(C)cc2C3)cc1O	–	–	–	–	–	·
O=C(NCCN1CCOCC1)c1cc2cc([N+](=O)[O-])ccc2s1	–	–	–	–	–	·
COc1ccc(NC(=O)Nc2ccc(Br)cn2)cc1OC	–	–	–	–	77	–
CC(=O)/C=C(\C)Nc1ccc(-c2cnc(-c3ccccc3)o2)cc1	–	–	–	–	95.6	–
CCOc1ccc(NC(=O)Nc2ccc3nccnc3c2)cc1	–	–	–	–	92	–
CCN(CC)S(=O)(=O)c1ccc(C(=O)Oc2cc(C)[nH]c(=O)c2[N+](=O)[O-])cc1	–	–	–	–	–	·
CCCn1ncc(CN2CCC(CO)(CC3CCCCO3)CC2)c1C (centres undefined)	–	–	–	–	–	·
O=C(O)c1cc(-c2ccc(/C=N/N3C(=O)C4C5C=CC(CC5)C4C3=O)o2)ccc1Cl (centres undefined)	–	–	–	–	–	·
COc1cc(C(=O)O)nc2ccc([N+](=O)[O-])cc12	–	–	–	–	–	·
O=c1cc(-c2ccc(O)c(O)c2)oc2cc(O)cc(O)c12	–	–	·	·	84.6	–
CN=C1S/C(=C\c2cc(C)n(-c3ccccc3F)c2C)C(=O)N1C	–	–	–	–	78.2	–
CC(C)(C)c1csc(N/N=C/c2cccnc2)n1	–	–	–	–	77.0	–
CCOc1ccc(NC(=O)Nc2ccc(Br)cn2)cc1	·	–	–	–	75	–
CCC(C)[C@H](NC(=O)Nc1ccc(C)cc1C)C(=O)O (some centres undefined)	·	–	·	–	–	·
O=C(Nc1nccs1)c1cc2c(s1)-c1ccccc1OC2	·	–	–	–	98	–
CCCCOc1ccc(Cl)cc1Nc1nc(NCCO)nc(N2CCCC2)n1	–	·	·	·	·	·
CC(=O)Nc1ccc(C(=O)CSc2ncn(-c3ccccc3)n2)cc1	–	–	–	–	79.5	–
O=C(Nc1nccs1)c1ccc(S(=O)(=O)N2CCCCC2)cc1	–	51.6	–	–	104.5	76.6
Cc1cc(O)c(C(C)C)cc1N=Nc1ccccc1C(=O)O	–	–	·	–	–	·
O=C(Nc1nsc(-c2ccccc2)n1)c1cccs1	–	–	–	–	75	–
COc1ccc(Br)c(OC)c1C(=O)NC(=O)Nc1nc(C)cc(C)n1	–	–	·	–	–	·
NC(=O)c1ccc(NC(=O)COC(=O)/C=C/c2ccc3c(c2)OCO3)cc1	–	–	·	–	–	·
COc1cc(NC(=O)c2c(F)cccc2F)c(Cl)cc1Cl	–	–	–	–	–	·
O=C(Nc1ccccc1)n1ccc(-c2ccc(-n3ccnc3)cc2)n1	–	–	–	–	75.9	–
COC(=O)C1C(=O)C(C(=O)/C=C/c2ccccc2)C(=O)CC1(C)C (centres undefined)	–	–	–	–	81.2	–
SMILES	Rad51 HR inh	TNF necrop inh	HMGR II inh	PERK inh	zVAD death inh	zVAD death conf
FC(F)(F)c1cnc2c(c1)Nc1ccccc1S2	–	–	–	–	98.3	58.2
Nc1cc(C(=O)OCC(=O)NC(c2ccccc2)c2ccccc2)ccc1Cl	–	–	–	–	85.0	–
COc1cccc(C2C(C(C)=O)=C(O)C(=O)N2CCNCCO)c1 (centres undefined)	–	–	–	–	–	·
Cc1ccc(NS(=O)(=O)c2ccc(OCC(=O)NCC3CCCO3)cc2)cc1 (centres undefined)	–	–	–	–	–	·
Cc1ccc(NC(=O)Nc2cnccn2)cc1Cl	–	–	–	–	80.0	–
OC(Cc1cccnc1)(Cc1cccnc1)c1cc2ccccc2[nH]1	·	–	–	–	–	·
O=C(NNc1ncccc1Cl)c1c(Cl)cccc1Cl	·	–	–	–	–	·
COc1ccc(Cl)cc1NC(=O)COc1cccc(-n2cnnn2)c1	–	–	–	–	80.8	–
CCN(CC)S(=O)(=O)c1ccc(Cl)c(NC(=O)COC(=O)c2ccc([N+](=O)[O-])o2)c1	–	–	·	–	–	·

Screens deposited in PubChem BioAssay by several laboratories.
